# Reference: ChEMBL document CHEMBL3259690, “Synthesis, structure-activity relationships, and biological studies of chromenochalcones as potential antileishmanial agents” (J Med Chem, 2014)
# The source made the active and inactive calls. The calls are words filed in the database; no cut-off is given here.
# Columns and labels:
# [1] = Selectivity index, ratio of CC50 for African green monkey Vero cells to IC50 for Leishmania donovani MHOM/IN/80/Dd8 intracellular amastigote form expressing luciferase gene infected in mouse J774A1 cells; type: functional, J774.A1
# Method in brief: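 Ratio of CC₅₀ in Vero cells (72 h MTT) to IC₅₀ against luciferase-expressing amastigotes in J774A.1 macrophages (72 h luminescence).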
# Leishmania donovani [2] = assay: Antileishmanial activity against extracellular promastigote form of Leishmania donovani MHOM/IN/80/Dd8 expressing firefly luciferase gene assessed as inhibition of parasitic multiplication at 25 uM after 96 hrs by luminescence analysis; type: functional; details: for inhibition at 25 µM: MHOM/IN/80/Dd8, 96 h
# Method in brief: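 Late-log luciferase-expressing Dd8 promastigotes, 5 × 10⁵/mL in complete M-199, incubated with compound at 24 °C for 96 h. Aliquot mixed with Steady Glo and luminescence read as RLU. Inhibition of multiplication taken from luciferase signal of treated versus untreated parasites.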
# [3] = Cytotoxicity against African green monkey Vero cells after 72 hrs by MTT assay; type: cell-based; details: chlorocebus sabaeus
# Method in brief: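 Vero cells at 1 × 10⁵/mL exposed to seven concentrations from 400 μM at 37 °C, 5% CO₂, for 72 h. MTT (5 mg/mL) added for 2 h at 37 °C, formazan dissolved in DMSO, absorbance read at 544 nm. CC₅₀ estimated by the Huber and Koella method; at least duplicate measurements.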
# Leishmania donovani [4] = assay: Antileishmanial activity against intracellular amastigote form of Leishmania donovani MHOM/IN/80/Dd8 expressing luciferase gene infected in mouse J774A1 cells after 72 hrs by luminescence analysis; type: functional, organism-based; details: MHOM/IN/80/Dd8, J774.A1, 72 h
# Method in brief: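 J774A.1 macrophages (4 × 10⁴/mL, RPMI-1640 + 10% HIFBS, 37 °C, 5% CO₂), after 24 h infected with stationary-phase luciferase promastigotes (4 × 10⁵/mL). Free parasites washed off after 24 h. Compound added at up to 7 dilutions from 40 μM for 72 h. Luminescence read after Steady Glo in PBS. IC₅₀ from four-parameter Hill fit; at least duplicate measurements.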
# Leishmania donovani [5] = assay: Antileishmanial activity against Leishmania donovani MHOM/IN/80/Dd8 amastigotes infected in syrian golden hamster assessed as decrease in parasite count in spleen at 40 mg/kg/day, ip for 5 days measured on day 7 after last dose administration by giemsa staining; type: functional, organism-based
# Method in brief: (§1)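 Golden hamsters of either sex infected intracardially with 1 × 10⁷ L. donovani Dd8 amastigotes. After 15−20 days, pretreatment spleen biopsy; animals with +1 grade infection (5−10 amastigotes/100 spleen cell nuclei) used, 5−6 per compound. Aqueous suspensions dosed IP or PO for 5−10 consecutive days starting 2 days after biopsy. Splenic biopsies on day 7 and 28 after last dose, Giemsa counts; PI = 100 − [(ANAT×100)/(INAT×TIUC)].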
# Leishmania donovani [6] = assay: Antileishmanial activity against Leishmania donovani MHOM/IN/80/Dd8 amastigotes infected in syrian golden hamster assessed as decrease in parasite count in spleen at 40 mg/kg/day, ip for 5 days measured on day 28 after last dose administration by giemsa staining; type: functional, organism-based; method in brief: as §1
# [7] = Cytotoxicity against mouse J774A1 cells infected with Leishmania donovani expressing luciferase gene; type: cell-based; details: j774.a1
# Leishmania donovani [8] = assay: Antileishmanial activity against Leishmania donovani MHOM/IN/80/Dd8 amastigotes infected in syrian golden hamster assessed as decrease in parasite count in spleen at 50 mg/kg/day, po for 5 days measured on day 7 after last dose administration by giemsa staining; type: functional; details: MHOM/IN/80/Dd8, Spleen; method in brief: as §1
# Leishmania donovani [9] = assay: Antileishmanial activity against Leishmania donovani MHOM/IN/80/Dd8 amastigotes infected in syrian golden hamster assessed as decrease in parasite count in spleen at 50 mg/kg/day, po for 5 days measured on day 28 after last dose administration by giemsa staining; type: functional; details: MHOM/IN/80/Dd8, Spleen; method in brief: as §1
# Leishmania donovani [10] = assay: Antileishmanial activity against Leishmania donovani MHOM/IN/80/Dd8 amastigotes infected in syrian golden hamster assessed as decrease in parasite count in spleen at 30 mg/kg/day, po for 5 days measured on day 28 after last dose administration by giemsa staining; type: functional; details: MHOM/IN/80/Dd8, Spleen; method in brief: as §1
# Leishmania donovani [11] = assay: Antileishmanial activity against Leishmania donovani MHOM/IN/80/Dd8 amastigotes infected in syrian golden hamster assessed as decrease in parasite count in spleen at 30 mg/kg/day, po for 5 days measured on day 7 after last dose administration by giemsa staining; type: functional; details: MHOM/IN/80/Dd8, Spleen; method in brief: as §1
Compound,Ratio CC50/IC50 [1],inhibition at 25 µM (Leishmania donovani [2]),CC50 at 72 h [3],IC50 (Leishmania donovani [4]),other results
CC(C)=CCCC1(C)C=Cc2c(ccc(C(=O)/C=C/c3cc(C=O)ccc3O)c2O)O1 (stereo unspecified),5.5,91.2%,59.4 µM,10.7 µM,–
sodium stibogluconate,–,–,–,–,inhibition (Leishmania donovani [5]): 89.5%; inhibition (Leishmania donovani [6]): 72.5%; inhibition (Leishmania donovani [2]): inactive
CC(C)=CCCC1(C)C=Cc2c(ccc(C(=O)/C=C/c3ccc(O)c(C=O)c3)c2O)O1 (stereo unspecified),–,94.6%,–,> 20 µM,–
CC(C)=CCCC1(C)C=Cc2c(ccc(/C=C/C(=O)c3ccc(C)cc3)c2O)O1 (stereo unspecified),–,92.7%,–,> 20 µM,–
COc1ccc(C(=O)c2cc3cc(/C=C/C(=O)c4ccc5c(c4O)C=CC(C)(CCC=C(C)C)O5)ccc3o2)cc1 (stereo unspecified),–,92.9%,–,> 20 µM,–
CC(C)=CCCC1(C)C=Cc2c(ccc(/C=C/C(=O)c3ccc(C)c(C)c3)c2O)O1 (stereo unspecified),–,93.2%,–,> 20 µM,–
CC(C)=CCCC1(C)C=Cc2c(ccc(C(=O)/C=C/c3ccc4oc(C(=O)c5ccccc5)cc4c3)c2O)O1 (stereo unspecified),–,94.4%,–,> 20 µM,–
COc1ccc(/C=C/C(=O)c2ccc3c(c2O)CCC(C)(CCCC(C)C)O3)cc1 (stereo unspecified),–,62.3%,–,> 20 µM,–
CC(C)=CCCC1(C)C=Cc2c(ccc(C(=O)CCc3cccnc3)c2O)O1 (stereo unspecified),24.1,98.5%,266 µM,11 µM,–
CC(C)=CCCC1(C)C=Cc2c(ccc(C(=O)/C=C/c3ccc(O)cc3)c2O)O1 (stereo unspecified) [LESPEOL],11.5,97.5%,190 µM,16.5 µM,–
CC(C)=CCCC1(C)C=Cc2c(ccc(C(=O)/C=C/c3ccc(OCCN4CCCCC4)cc3)c2OCCN2CCCCC2)O1 (stereo unspecified),31.9,99.9%,–,6.3 µM,–
CC(C)=CCCC1(C)C=Cc2c(ccc(C(=O)/C=C/c3cccc(-c4ncc(-c5cccc(O)c5)o4)c3)c2O)O1 (stereo unspecified),>68.9,99.5%,> 400 µM,5.8 µM,–
CC(C)=CCCC1(C)C=Cc2c(ccc(C(=O)/C=C/c3cc4cc(C)ccc4nc3Cl)c2O)O1 (stereo unspecified),–,100%,–,–,Activity [7]: Toxic
CC(=O)N1N=C(c2ccc3c(c2O)C=CC(C)(CCC=C(C)C)O3)CC1c1cccnc1 (stereo unspecified),13.8,99.5%,88.5 µM,6.4 µM,–
CC(C)=CCCC1(C)C=Cc2c(ccc(C(=O)/C=C/c3cccnc3)c2OCCN2CCCCC2)O1 (stereo unspecified),38.3,99.8%,65.2 µM,1.7 µM,inhibition in vivo at 50 mg/kg/day (Leishmania donovani [8]): 73.2%; inhibition in vivo at 50 mg/kg/day (Leishmania donovani [9]): 50%
CC(C)=CCCC1(C)C=Cc2c(ccc(C(=O)/C=C/c3ccc4occc4c3)c2O)O1 (stereo unspecified),–,96.5%,–,> 20 µM,–
CCCCCCCCCCCCCCCCOP(=O)([O-])OCC[N+](C)(C)C [MILTEFOSINE],–,100%,–,–,inhibition in vivo at 30 mg/kg/day (Leishmania donovani [10]): 83.2%; inhibition in vivo at 30 mg/kg/day (Leishmania donovani [11]): 98.5%
